VIM-2 inh: inhibitors of Pseudomonas aeruginosa VIM-2 metallo-beta-lactamase. purified VIM-2, nitrocefin hydrolysis, epi-absorbance fluorescence. inhibition, % at 5.6 µM. hit rate 0.89% among 290,000. AID 1527;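 active = inhibition above the mean of all tested compounds plus 3 SD, cutoff set per screening run, cut at about 7.5% in these data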;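 note: red hydrolysis product quenches plate fluorescence so inhibitors raise well fluorescence; 0% = enzyme with DMSO and 100% = DMSO without enzyme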
UBC9 SUMO inh: blocks human SUMOylation mediated by UBC9; HTRF SUMOylation assay, SAE1/SAE2 + UBC9, in vitro; inhibition, % at 35 µM; hit rate 0.36% among 290,000; AID 2006; in the data active = inhibition above about 50%, passing the limit was not always enough
Target sequence (P63279 whole entry, looked up): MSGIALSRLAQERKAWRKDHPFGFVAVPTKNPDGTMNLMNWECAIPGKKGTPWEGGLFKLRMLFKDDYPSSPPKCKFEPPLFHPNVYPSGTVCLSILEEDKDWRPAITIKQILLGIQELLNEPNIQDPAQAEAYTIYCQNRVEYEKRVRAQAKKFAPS
Mot1-301 SUMO: SUMOylation pathway inhibition by Mot1-301 growth rescue. S. cerevisiae Mot1-301 growth rescue, ATP luminescence, 38.5C; percent above DMSO median, 100 means doubled. growth rescue, % at 18.8 µM. hit rate 1% among 320,000;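 active = every valid replicate shows activation above 250% relative to neutral control wells; inactive = the rest, any valid replicate at or below 250%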;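 note: OY570 slx delta 5 strain wells were the positive control but not used for scaling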
IMP-1 inhibitor: blocks Pseudomonas aeruginosa IMP-1 metallo-beta-lactamase; purified IMP-1, nitrocefin hydrolysis, epi-absorbance fluorescence; inhibition, % at 5.6 µM; hit rate 0.45% among 290,000; AID 1556;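 active = inhibition above the mean plus 3 SD of all compounds in the same screening run, cut at about 4.5% in these data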;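 note: 0% = IMP-1 with DMSO and 100% = DMSO wells lacking enzyme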
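Assay system: purified IMP-1; Quantity: IMP-1 0.2 nM before substrate addition; Medium: HEPES buffer pH 7.1 with ZnSO4 and Brij 35; Incubation: 15 min enzyme–compound preincubation, then 25 min nitrocefin reaction, 25 °C; Signal: fluorescence quenching readout, ex 480/em 530 nm; Controls: DMSO with and without IMP-1; Repeats: singlicate testing.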
FID counter: fluorescent intercalator displacement, NS3 helicase counter-screen | DNA fluorescent intercalator displacement, fluorescence | inhibition, % at 7.9 µM | hit rate 0.17% among 290,000 | AID 1845; in the data active = inhibition above about 37%;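 note: 0% = vehicle and 100% = reference compound; higher means more ethidium bromide displaced from hairpin DNA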
NALP1 inh: inhibitors of NALP1 inflammasome in yeast; S. cerevisiae NALP1/ASC/caspase-1 growth, X-gal OD620, 72 h; inhibition, % at 10 µM; hit rate 0.61% among 280,000; AID 2071; in the data active = inhibition mostly above about 24%, no sharp cut-off; inactive = mostly below about 32%
The depositor's hits bear a star; . = no result shown. Rows were chosen to be rich in hits. Some 2.9% of all compounds tested hit in one or more screens of this group.

SMILES	VIM-2 inh	UBC9 SUMO inh	Mot1-301 SUMO	IMP-1 inhibitor	FID counter	NALP1 inh
Cc1ccc(/C=C2/SC(=O)NC2=S)o1	4	26	.	5.3*	-5	7
Cc1ccc(CCNC(=O)CN(c2ccc(C)cc2)S(=O)(=O)c2c(C)noc2C)cc1	-6	-4	3	-3	-52	5
COCCCNc1nc(-c2ccc(Cl)cc2)nc2ccccc12	0	3	16	-2	6	36*
O=C(N/N=C\C=C\c1ccco1)c1cc(-c2ccc3ccccc3c2)n[nH]1	-1	51*	594*	-3	-4	0
C#CCOCCOCCOCCNc1nc(N2CCN(C(=O)[C@H](CCC(=O)O)n3cc(C(N)Cc4ccc(O)cc4)nn3)CC2)nc(N2CCN(C(=O)[C@H](CCC(=O)O)n3cc(C(N)[C@H](C)CC)nn3)CC2)n1 (some centres undefined)	0	-1	-24	5.2*	-31	0
COc1cc(C(C)=O)ccc1OCC(=O)Nc1cc(C)on1	.	.	14	.	.	.
Cc1ccc(-n2c(C)nnc2SC(C)C(=O)N2CCCC2)cc1 (centres undefined)	-3	-7	285*	-2	-14	-3
C=C(CC)C(=O)c1ccc(OCC(=O)O)c(Cl)c1Cl	-2	0	-7	-4	-19	78*
Cc1ccc(S(=O)(=O)N(C)CC(=O)Nc2ccccc2N2CCCC2)cc1	.	.	-1	.	.	.
C/C(CC(=O)N1CCN(C=O)CC1)=N\NC(=O)c1cc2ccccc2cc1O	0	65*	-1	-1	-19	16
COc1ccc2oc(C(=O)c3ccccc3)c(NC(=O)CN3CCN(C)CC3)c2c1	9.2*	6	729	-2	26	18
CCCCC(=O)Nc1nnc(C2=COCCO2)o1	-1	9	2	-4	1	-16
COc1cc(NC(=O)c2cccnc2)ccc1-c1cc2ccccc2oc1=O	-1	30	17	-1	-14	16
Cc1ccc(CNC(=O)CCS(=O)(=O)c2ccc(Br)s2)o1	-3	-4	11	-2	-4	14
O=C(CNS(=O)(=O)c1ccc(Cl)cc1)NC1CCCCC1	.	.	14	.	.	.
O=C(Nc1cc([N+](=O)[O-])ccc1O)c1cccc(C(=O)Nc2cc([N+](=O)[O-])ccc2O)c1	-1	4	-19	26*	28	10
Cc1ccc2nsnc2c1S(=O)(=O)N1CCOCC1	-3	15	0	-5	0	34*
CC1CC(C)CN(CC(C)(C)NS(=O)(=O)c2ccc(Cl)cc2)C1 (centres undefined)	-8	7	276*	-5	10	13
CCCC1COC(Cn2cncn2)(c2ccc(C)cc2)O1 (centres undefined)	-2	12	281*	-2	-16	20
COc1ccc(CC(=O)Nc2ccc(C(C)=O)cc2)cc1	2	5	130	8.0*	-10	10
S=c1[nH]nc(-c2ccncc2)n1CC1CCCO1 (centres undefined)	11*	9	-1	-6	-5	4
CCOc1cc(-c2n[nH]c(=S)n2Cc2ccccc2)ccc1OC(F)F	.	.	0	.	.	.
Cc1occc1C(=O)N1CCN(C(c2ccccc2)c2ccccc2)CC1	-2	-5	-31	-3	-19	.
C=CCn1c(SCC(=O)NCCCC)nc2scc(-c3ccco3)c2c1=O	2	22	-7	7.9*	-36	-23
O=c1c2ccccc2nc2n1CCC2	-2	73*	2	-3	8	13
SMILES	VIM-2 inh	UBC9 SUMO inh	Mot1-301 SUMO	IMP-1 inhibitor	FID counter	NALP1 inh
Cc1c(Br)cccc1NC(=O)c1sccc1-n1cccc1	-3	-5	.	-2	-8	44*
COCCNc1nc(-c2ccccc2)nc2ccccc12	-3	6	0	-2	-3	15
CCOc1ccc(-c2c(C(=O)N/N=C/c3cccc(Br)c3)nnn2-c2nonc2N)cc1	-1	32	12	-1	-18	37*
CS(=O)(=O)c1ccc2nc(NC(=O)c3ccc(NS(=O)(=O)c4ccc(F)c(F)c4)cc3)sc2c1	2	10	15	1	2	.
CC(OC(=O)c1cc2ccccc2cc1O)C(=O)Nc1ccc(S(N)(=O)=O)cc1 (centres undefined)	-2	14	-7	-2	-11	14
CCn1cc(C(=O)O)c(=O)c2cc(S(=O)(=O)N(C)C)ccc21	8.7*	25	0	-2	2	1
CCN(Cc1ccccc1)C(=O)c1cc2c(=O)oc3ccc(C)cc3c2s1	1	-4	5	-4	-11	42*
C/C(CCc1ccco1)=N\NC(=O)CNc1cccc2ccccc12	0	66	5	0	0	-18
O=C(CNS(=O)(=O)c1c(F)cc(F)cc1Br)OCC(=O)N1CCCC1=O	.	.	-8	.	.	.
CC(C)CNC(=O)c1ccc(COc2ccc(Cl)cc2Cl)o1	-2	-19	7	-1	-20	12
CCOc1cc(C(=O)N(CC)CC(=O)Nc2ccc3c(c2)OCCO3)ccc1OC	.	.	145	.	.	.
Cc1cc(C)cc(NC(=O)COC(=O)c2ccc3c(c2)OCCO3)c1	.	.	21	.	.	.
CCOC(=O)c1c(NC(=O)c2ccc(S(=O)(=O)N3CCOCC3)cc2)sc2c1CCN(C)C2	8.6*	6	-3	2	30	1
Cc1ccccc1-c1noc(-c2ccccc2C(=O)NCc2ccco2)n1	-2	6	-12	-2	-12	39*
O=C(NCCCN1CCOCC1)C(C(=O)c1ccccc1)n1ccccc1=O (centres undefined)	-3	22	19	-6	7	40*
CCc1cc(=O)oc2c3c(cc(OCC(=O)NCCCCCC(=O)O)c12)OC(C)(C)CC3	0	53*	6	-1	-34	0
COc1cccc(/C=N/NC(=O)C(C)Sc2ccccc2)c1 (centres undefined)	-1	10	9	-2	-10	30*
CS/C(=C(/C#N)S(=O)(=O)c1ccc(Cl)cc1)N1CCOCC1	0	-6	47	-1	-6	.
CC1(C)Cc2c(sc(NC(=O)C(=O)N3CCCCC3)c2C(N)=O)CO1	-3	-3	-6	-3	-22	-7
COCC(C)n1c(SCC(=O)NNC(=O)c2ccc(F)cc2)nc2ccccc2c1=O (centres undefined)	-2	-7	346*	-3	-15	8
O=C1/C(=C\c2ccco2)SC(=S)N1C1CCS(=O)(=O)C1 (centres undefined)	2	61	94	7.3*	-9	27
COc1ccc(S(=O)(=O)NCC2CCCN(Cc3cccnc3)C2)cc1 (centres undefined)	-2	13	44	-3	-3	32*
CC(=O)c1ccc2c(c1)C1C=CCC1C(c1ccc(S(=O)(=O)N3CCOCC3)cc1)N2 (centres undefined)	-3	40	9	-2	-11	7
CCOC(=O)C1CCN(c2c(NCCN(CC)c3ccccc3)c(=O)c2=O)CC1	-1	15	0	0	-21	13
CCOc1cc(CNCCc2ccc(S(N)(=O)=O)cc2)ccc1OCc1ccc(Cl)cc1	-1	4	-17	-3	37*	14
